F508del corr – F508del CFTR correction, initial screen, CFBE line, single point; CFBE cells, YFP halide quenching; stimulated with forskolin plus potentiator P3; % fluorescence drop versus neutral controls; activity (quench increase), % at 7.58 µM; 350,000 tested, 0.36% active; AID 720511, 2013;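 active means mean added fluorescence quench of at least 8% versus neutral control, with both replicates also reaching 8%; inconclusive means only one of the mean or replicate conditions met; inactive means mean below 8% and not both replicates reaching 8%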;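 further: cells transiently co-express mutant CFTR-F508del with the halide-sensitive YFP; corrector assay measuring rescue of mutant channel to the surface after 24 h compound exposure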
Xi reactivation – activators of inactive X chromosome reactivation, primary screen, imaging, XiGFP fibroblasts, GFP high-content imaging, set 2. XiGFP mouse fibroblasts, % GFP-positive cells imaging, 3 d; cells co-treated with 5-aza-dC sensitizer; scaled so ellipticine positive control = 100%. activation, % at 7.58 µM. 360,000 tested, 0.055% active;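 active means mean normalized replicate activation at least 10% and every replicate at or above 10%; inconclusive means only one of the two criteria met; inactive means mean below 10% and not all replicates reach 10%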;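 further: 0% = median of on-plate neutral control wells and 100% = ellipticine 6 µM median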
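Material: SV40-immortalized XiGFP fibroblast cells, line 68-5-11 | Buffer or medium: DMEM containing 5-aza-dC | Dosing: One concentration, pinned | Times: 3 d treatment, 15 min room-temperature fixation | Controls: Ellipticine 6 µM positive control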
DENV2 CPE rescue – inhibitors of DENV2 cytopathic effect, primary screen, cell-based, plate reader, single concentration; DENV2-infected cells, cytopathic effect rescue; CPE inhibition, % at 9.99 µM; 350,000 tested, 1.7% active; in the data active means CPE inhibition above about 20%, passing the limit was not always enough; inconclusive means no clear call, values can overlap the other calls; tested in BHK-21 cells;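 further: 0% = median of neutral control wells and 100% = median of positive control wells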
FN deposition inh – inhibitors of fibronectin matrix deposition, primary screen, AH1F cells, Alexa488-fibronectin fluorescence, plate reader | inhibition, % at 12.6 µM | AH1F fibroblasts, overnight | 350,000 tested, 0.086% active;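 active means mean inhibition across replicates of 30% or more, regardless of how many single replicates reach that level; inconclusive means mean under 30% yet at least half of replicates reach 30%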;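 further: positive control wells lacked labelled fibronectin entirely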
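Assay system: AH1F fibroblasts assembling fluorescent fibronectin matrix; Amount: 10000 AH1F cells per well; Buffer or medium: DMEM, 2% serum; Probe or stimulus: Alexa488-fibronectin, 24 nM final in well; Doses: single compound dose, delivered by pin transfer; Incubation: 1 h adhesion, overnight exposure; Measured by: fluorescence 485/525 nm; Read-out: fibronectin deposition inhibition.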
PGC1a acetyl inh – inhibitors of PGC1a acetylation signal, primary screen, cell-based, U2OS, AlphaScreen, inhibitor mode; AlphaScreen anti-acetyl-lysine; with virally co-expressed GCN5 acetyltransferase; inhibition, % at 15.6 µM; AID 651687, 2012; 350,000 tested, 0.17% active;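 active means every replicate shows inhibition of at least 40%; inconclusive means mean inhibition at least 40% but some replicate below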;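 further: 0% = neutral control wells and 100% = positive control wells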
Cneo AK release – Cryptococcus neoformans cell lysis inducers, primary screen, AK release luminescence, single concentration; C. neoformans lysis, adenylate kinase release luminescence, 4 h; normalised: neutral wells 0, clomiphene wells 100; lysis activity, % at 15 µM; 360,000 tested, 0.2% active; AID 651654, 2012;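 active means mean lysis activity across replicates of at least 80%, whatever share of replicates individually reach that level; inactive means mean lysis activity below 80%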
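Assay system: C. neoformans cells. Amount: yeast cell density of 5 × 10^6 cells/mL. Technique: AK luminescence. Buffer or medium: YPD. Times: static 4 h at 37 °C with compound, 1 h detection. Dosing: single-point compound dose. Read-out: lysis from increased AK signal.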
Starred values were filed as active, the others as inactive; u = inconclusive; x = not tested or not shown. A selection: hits, their analogues and other compounds. The true share with any hit is near 1.9%.

SMILES	F508del corr	Xi reactivation	DENV2 CPE rescue	FN deposition inh	PGC1a acetyl inh	Cneo AK release
C[C@H]1CCCCO[C@@H](CN(C)C(=O)CCCN(C)C)[C@@H](C)CN([C@@H](C)CO)C(=O)c2cc(NC(=O)C3CCCCC3)ccc2O1	1	0	u	x	-9	1
COc1ccc2c3c([nH]c2c1)[C@H](CO)N(C(=O)C1CC1)CC31CN(Cc2nccs2)C1	2	0	17	x	x	x
N#C[C@H]1[C@@H](c2ccccc2-c2ccccc2F)[C@H](CO)N1C(=O)C1CC1	0	0	26*	-5	2	x
CCS(=O)(=O)N1CCC2(CC1)CN(S(=O)(=O)c1ccccc1)[C@H](CO)c1c2c2ccc(OC)cc2n1C	2	0	u	x	-5	x
C[C@H](NC(=O)C[C@@H]1C=C[C@H](NC(=O)CN2CCOCC2)[C@@H](CO)O1)c1ccccc1	-1	0	14	2	-1	91*
CCCC#Cc1ccc2c(c1)O[C@H](CN(C)C(=O)CN(C)C)[C@H](C)CN([C@@H](C)CO)S2(=O)=O	0	1	x	5	-2	x
COc1ccc2c3c([nH]c2c1)[C@@H](CO)N(C(=O)c1cccnc1)CC31CCN(Cc2cccnc2)CC1	-2	0	9	x	-1	x
Cc1ccccc1-n1sc2cc(F)ccc2c1=O	-7	0	1	40*	-4	-3
CNC(=O)C[C@H]1CC[C@H]2[C@H](COc3ccc(NC(=O)Nc4cc(C)cc(C)c4)cc3C(=O)N2C)O1	1	0	46*	-30	-4	0
Cc1ccc(NC(=O)COC(=O)c2cc(Cl)ccc2[N+](=O)[O-])c(C)c1	x	0	3	30*	x	x
O=C1NC(c2ccccc2)=CC(c2ccccc2)N1 (stereo not drawn)	2	0	12	-4	-17	-2
O=C(Nc1cc(F)ccc1F)N1CC(=O)N2[C@H](CO)[C@@H](c3ccc(-c4ccccc4)cc3)[C@H]2C1	2	0	u	x	-7	x
COc1cccc(C#Cc2cnc3c(c2)C(=O)N([C@H](C)CO)C[C@@H](C)[C@H](CN(C)C(=O)C2CCOCC2)O3)c1	4	-1	9	x	-4	-9
CCc1cccc2cc3c(N)c(C(=O)Nc4ccc(S(=O)(=O)N5CCCC5)cc4)sc3nc12	x	89*	x	-18	x	-1
COc1ccc(S(=O)(=O)Nc2ccc3c(c2)C(=O)N([C@H](C)CO)C[C@@H](C)[C@H](CN(C)C(=O)C2CCCCC2)OCCCC[C@H](C)O3)cc1	-4	-1	5	x	-8	0
COc1cccc(S(=O)(=O)N2C[C@H](O)COC[C@H]3O[C@H](CC(=O)N4CCN(C)CC4)CC[C@@H]32)c1	-1	0	2	-9	9	-3
COc1cccc2c1C(=O)c1c(O)c3c(c(O)c1C2=O)CC(O)(C(C)=O)CC3OC1CC(N(C)C)C(O)C(C)O1 (stereo not drawn)	34*	0	-6	15	u	x
CCOc1ccccc1N	-2	x	23*	x	2	-2
O=C(c1cccnc1)N1C[C@@H]2[C@H](c3ccccc31)[C@H](CO)N2C(=O)Nc1ccccc1F	1	0	18	x	2	-3
C[C@@H]1CN([C@@H](C)CO)C(=O)c2cc(NC(=O)Nc3ccc4c(c3)OCO4)ccc2O[C@H]1CN(C)C(=O)Nc1ccc2c(c1)OCO2	1	0	-8	x	13	-1
CC1(C(=O)NS(=O)(=O)c2ccccc2Cl)CCN1C(=O)CC(c1ccccc1)c1ccccc1 (stereo not drawn)	-1	0	7	x	2	1
CO[C@@H]1CN(C)C(=O)c2cc(NC(=O)c3ccc(Oc4ccccc4)cc3)ccc2OC[C@H](C)NC[C@@H]1C	-4	0	22*	14	5	4
Cn1c(SCC(=O)N2CCCCCC2)nc2c(c1=O)SCC2	-4	0	6	0	x	1
C[C@@H]1CN([C@@H](C)CO)C(=O)Cc2cc(NC(=O)CCCCCC(=O)Nc3ccccc3N)ccc2O[C@H]1CN(C)C(=O)Nc1ccccc1	0	0	5	x	-3	x
O=S(=O)(Cc1ccccc1)N1CC2(C1)[C@H](c1ccccc1)[C@@H](CO)N2CC1CCOCC1	-1	0	27*	x	0	x
SMILES	F508del corr	Xi reactivation	DENV2 CPE rescue	FN deposition inh	PGC1a acetyl inh	Cneo AK release
O=C(Nc1ccc2ccccc2c1)C(C1CC1)n1c(=O)c(-c2cc3ccccc3[nH]2)nc2ccccc21 (stereo not drawn)	1	0	47*	-7	x	x
COc1ccc([N+](=O)[O-])cc1Nc1c2ccccc2nc2ccccc12	13*	1	4	16	-10	-1
Cc1ccc(C)c(NC(=O)C2CCCN(S(=O)(=O)c3ccc4[nH]c(=O)ccc4c3)C2)c1 (stereo not drawn)	-2	0	-5	-7	x	0
C[C@H](CO)N1C[C@H](C)[C@@H](CN(C)S(C)(=O)=O)OCCCC[C@H](C)Oc2ccc(NS(=O)(=O)c3ccc(Cl)cc3)cc2C1=O	0	0	-6	-6	-4	1
COc1ccc(S(=O)(=O)N(C)C[C@@H]2OCCCC[C@@H](C)Oc3ccc(N(C)C)cc3C(=O)N([C@H](C)CO)C[C@H]2C)cc1	0	0	-2	x	-12	-4
COc1cccc(S(=O)(=O)N2CC3(CN(C(=O)Nc4cccc(F)c4)[C@H](CO)c4[nH]c5cc(OC)ccc5c43)C2)c1	-2	0	11	x	x	x
CNC[C@H]1Oc2ccc(NC(=O)Nc3ccc4c(c3)OCO4)cc2CC(=O)N([C@@H](C)CO)C[C@@H]1C	-1	-1	-1	7	-1	-5
O=C(C[C@@H]1C=C[C@@H](NC(=O)C2CCC2)[C@H](CO)O1)NCc1ccccc1Cl	-2	0	2	-12	5	-4
Cc1ccc(SCC(=O)NNC(=O)c2cncc(Br)c2)cc1	-1	0	34*	-2	-2	-1
COC(=O)Cc1ccc(OC2(C)CCN(Cc3csc4ccccc34)C2)cc1 (stereo not drawn)	1	0	26*	-2	13	6
CO[C@@H]1CC[C@@H]2CCOc3c(C#N)cccc3C(=O)N(C)C[C@H](c3ccccc3)CC(=O)N(C)C[C@@H]1O2	0	0	3	3	8	83*
CO[C@@H]1CN(C)C(=O)c2ccc(NS(C)(=O)=O)cc2OC[C@H](C)N(Cc2nccs2)C[C@@H]1C	3	0	72*	3	4	5

Source: PubChem (Broad Institute)
